5 compounds from ChEMBL document CHEMBL4425098, “Thiolactomycin-Based Inhibitors of Bacterial β-Ketoacyl-ACP Synthases with in Vivo Activity” (J Med Chem, 2016) can be followed below.

Values after ≈ are worked out from the molar mass of the structure shown. Active and inactive are the calls of the source. No cut-off for these calls is given here.

The subject of series [1] is Staphylococcus aureus. In words: Antibacterial activity against methicillin-resistant Staphylococcus aureus BAA 1762 infected in sc dosed Swiss Webster mouse assessed as increase in survival rate administered 1 and 25 hrs post infection measured twice a day for 5 days. It counts as functional. The following applies: BAA 1762, sc. In a few lines:
(§1)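 Mice made neutropenic with cyclophosphamide 4 days and 1 day before infection. MRSA BAA 1762 was given IP as 0.5 mL of 5×10⁷ cells/mL in BHI. Analogues in water/ethanol, or vancomycin in water, were dosed SC at 100 mg/kg/inj at 1 and 25 h post infection. Survival was checked every 12 h for 5 days, n=6–7 per group. Average survival time was compared with vehicle by one-tailed t test.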

Series [2] has as its system Staphylococcus aureus. Briefly: Antibacterial activity against methicillin-resistant Staphylococcus aureus BAA 1762 infected in Swiss Webster mouse assessed as survival time at 100 mg/kg, sc administered 1 and 25 hrs post infection measured twice a day for 5 days. Type of series: functional. Put shortly: as §1
The subject of series [3] is Klebsiella pneumoniae. Briefly: Antibacterial activity against Klebsiella pneumoniae KPC2ST258 after 18 to 24 hrs by Alamar blue dye-based colorimetric assay. Type of series: functional, organism-based. (Alamar Blue is a resazurin reagent that responds to reducing activity.)
Series [4] has as its system Klebsiella pneumoniae. In words: Antibacterial activity against Klebsiella pneumoniae KPC2ST258 infected in Swiss Webster mouse assessed as survival time at 100 mg/kg, sc administered 1, 12 and 24 hrs post infection measured every 12 hrs for 7 days. It counts as functional. Put shortly: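 K. pneumoniae KPC2ST258 was given IP as 5×10⁶ cfu in BHI broth. Drugs in saline/PEG400/ethanol (40/20/40) were injected SC at 100 mg/kg/inj at 1, 12 and 24 h post infection. Mice were checked every 12 h for 7 days, n=8–10 per group. Average survival time was compared with vehicle by one-tailed t test.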

Series [5] addresses T1, 3-oxoacyl-[acyl-carrier-protein] synthase 2 (Staphylococcus aureus, UniProt Q5TKS0).
T1 sequence (Q5TKS0 whole entry): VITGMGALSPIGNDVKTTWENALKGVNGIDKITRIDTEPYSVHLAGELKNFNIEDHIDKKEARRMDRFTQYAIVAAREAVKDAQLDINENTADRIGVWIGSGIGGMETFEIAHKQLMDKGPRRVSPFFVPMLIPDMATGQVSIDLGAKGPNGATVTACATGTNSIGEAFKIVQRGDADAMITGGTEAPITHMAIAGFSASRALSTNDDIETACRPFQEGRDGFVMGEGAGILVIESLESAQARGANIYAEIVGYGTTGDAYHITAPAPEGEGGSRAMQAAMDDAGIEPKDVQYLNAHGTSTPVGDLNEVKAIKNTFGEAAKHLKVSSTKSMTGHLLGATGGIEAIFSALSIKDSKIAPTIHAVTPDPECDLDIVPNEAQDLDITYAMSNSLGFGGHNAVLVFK
In words: Binding affinity to Staphylococcus aureus wild type FabF expressed in Escherichia coli BL21 (DE3) PlysS cells by intrinsic tryptophan fluorescence quenching-based fluorimetric method.

The test system of series [6] is Staphylococcus aureus. In words: Antibacterial activity against methicillin-resistant Staphylococcus aureus BAA 1762 infected in Swiss Webster mouse assessed as increase in survival rate at 100 mg/kg, sc administered 1 and 25 hrs post infection measured twice a day for 5 days relative to vehicle-treated control. It counts as functional, organism-based. In a few lines: as §1

The test system of series [7] is Staphylococcus aureus. Briefly: Antibacterial activity against methicillin-resistant Staphylococcus aureus BAA 1762 after 18 to 24 hrs by Alamar blue dye-based colorimetric assay. It counts as functional.
The test system of series [8] is Francisella tularensis. In words: Antibacterial activity against Francisella tularensis LVS after 18 to 24 hrs by Alamar blue dye-based colorimetric assay. Type of series: functional.
In series [9] the test system is Staphylococcus aureus. In words: Antibacterial activity against methicillin-sensitive Staphylococcus aureus RN4220 after 18 to 24 hrs by Alamar blue dye-based colorimetric assay. It counts as functional. Put shortly: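 Two-fold serial dilutions from 512 down to 0.25 μg/mL in CAMHB (microbroth dilution); incubated 37 °C for 18–24 h, then Alamar Blue added for a further 4 h. Absorbance read at 570 and 600 nm; percent growth reduction plotted against concentration, MIC90 from non-linear regression; growth and MICs confirmed by optical density.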

Series [10] relates to Mycobacterium tuberculosis. In words: Antibacterial activity against Mycobacterium tuberculosis H37Rv after 6 days by Alamar blue dye-based colorimetric assay. It counts as functional. The following applies: 144 h. Put shortly:
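M. tuberculosis H37Rv grown to early-mid log phase in Middlebrook 7H9 with 10% OADC and 0.05% Tween 80, added to 1:2 serial compound dilutions, and grown for 6 days at 37°C. Alamar blue then added for a further 24 h. MIC taken as the concentration preventing visible growth and Alamar blue reduction in all replicates.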

Series [11] deals with Mycobacterium tuberculosis. Briefly: Binding affinity to Mycobacterium tuberculosis wild type FabB expressed in Mycobacterium smegmatis MC2 155 by WaterLOGSY-based competition assay.
Series [12] relates to Burkholderia pseudomallei. In words: Antibacterial activity against Burkholderia pseudomallei after 18 to 24 hrs by Alamar blue dye-based colorimetric assay. Type of series: functional.
Series [13] has as its system Yersinia pestis. In words: Antibacterial activity against Yersinia pestis A1122 after 18 to 24 hrs by Alamar blue dye-based colorimetric assay. Type of series: functional.
Series [14] concerns the target 3-oxoacyl-[acyl-carrier-protein] synthase 2 (Staphylococcus aureus, UniProt Q5TKS0, C165Q). Briefly: Binding affinity to Staphylococcus aureus FabF C165Q mutant expressed in Escherichia coli BL21 (DE3) PlysS cells by intrinsic tryptophan fluorescence quenching-based fluorimetric method. In a few lines:
(§2)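 Kd by quenching of intrinsic tryptophan fluorescence (excitation 280 nm, emission 337 nm). Inhibitor stocks in DMSO or buffer were titrated into 1 μM His-tag-purified enzyme in 50 mM Tris-HCl, 150 mM NaCl, 1 mM DTT, pH 8.5. mtFabB was expressed in M. smegmatis MC²155; saFabF was expressed in E. coli BL21(DE3) pLysS.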

The test system of series [15] is THP-1. In words: Cytotoxicity against human THP1 cells at < 100 ug/ml after 2 days by Alamar blue assay. The settings on record: thp-1, 48 h. Type of series: cell-based.
The nature of series [16]: Binding affinity to Mycobacterium tuberculosis wild type FabB expressed in Mycobacterium smegmatis MC2 155 by intrinsic tryptophan fluorescence quenching-based fluorimetric method. In a few lines:
as §2

Usually ED50 stands for the dose that gives a 50% effect, or the effect in half of the subjects. Turning to `CN[C@H](CC(C)C)C(=O)N[C@H]1C(=O)N[C@@H](CC(N)=O)C(=O)N[C@H]2C(=O)N[C@H]3C(=O)N[C@H](C(=O)N[C@H](C(=O)O)c4cc(O)cc(O)c4-c4cc3ccc4O)[C@H](O)c3ccc(c(Cl)c3)Oc3cc2cc(c3O[C@@H]2O[C@H](CO)[C@@H](O)[C@H](O)[C@H]2O[C@H]2C[C@](C)(N)[C@H](O)[C@H](C)O2)Oc2ccc(cc2Cl)[C@H]1O` [VANCOMYCIN], in [1], the ED50 was below 30 mg/kg. The MSD in series [2] was 5 days.

Broadly, the MIC is the lowest concentration found to suppress growth. In turn, GENTAMICIN had an MIC in [3] below 1 µg/mL. Moreover, the MSD in series [4] came out at 6.2 days.

What is called Kd is the constant that tells how readily two partners part at equilibrium. As usually defined, the MIC90 is the lowest concentration that inhibits either 90% of growth or 90% of the strains tested, depending on the study. High values mean lower susceptibility, low ones higher susceptibility. For the compound `C=C/C(C)=C/[C@@]1(C)SC(=O)C(C)=C1O` [THIOLACTOMYCIN], the results for the Kd in series [5] and in [14] were 107 µM and 88 µM, respectively. Also, the outcome in series [6] was Active. Further, the MIC90 in series [7] was 75 µg/mL (≈ 357 µM); in series [8], 2.8 µg/mL (≈ 13.3 µM); in series [9], 75 µg/mL (≈ 357 µM); in series [10] it was 3.1 µg/mL (≈ 14.7 µM); in series [13] it was 8 µg/mL (≈ 38 µM). Further, the result in [11] was inactive. Also, the MIC in series [12] was 8 µg/mL (≈ 38 µM). The MSD in [4] came to 3.25 days. The Activity result in [15] is “Non-Toxic”.

On to `C=C/C(C)=C/[C@@]1(C)SC(=O)C(C(=O)C(F)(F)F)=C1O`, for which the Kd is 58.4 µM in [5] and 56.2 µM in [14]. Also, the MIC90 in series [7] is 64 µg/mL (≈ 219 µM); in series [8], 98.1 µg/mL (≈ 336 µM); in series [9] it was above 64 µg/mL; in series [10] it was 100 µg/mL (≈ 342 µM); in series [13] it was above 250 µg/mL. Besides, the ED50 in [1] was 125 mg/kg. Also, in series [12], the outcome was inactive. In addition, the MSD in [2] was found to be 3 days; in series [4] it was 5.1 days.

Usually Ki stands for a dissociation constant, usually derived from enzyme kinetics or from competition with a known ligand. Higher therefore signals weaker binding. Take `C=C/C(C)=C/[C@@]1(C)SC(=O)C=C1OCC(=O)NCCNC(=O)OC(C)(C)C`: the MIC90 in [7] is above 64 µg/mL; in [8] it was 54 µg/mL (≈ 136 µM); in [9], above 64 µg/mL; in series [10], above 100 µg/mL. The compound also had a Ki in series [16] above 200 µM. In series [11], the result was inactive.
